Laboratory results taken from ChEMBL document CHEMBL3994637, “Broad spectrum anti-infective properties of benzisothiazolones and the parallels in their anti-bacterial and anti-fungal effects” (Bioorg Med Chem Lett, 2017).
Converted amounts (≈) assume the structure as drawn.

Legend:
Type in all cases: functional
Staphylococcus aureus [1] = experiment: Antibacterial activity against Staphylococcus aureus ATCC 29213 by broth microdilution method
Pseudomonas aeruginosa = experiment: Antibacterial activity against Pseudomonas aeruginosa ATCC BAA-427 by broth microdilution method
Method in brief: (§1)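 Bacteria were tested by the NCCLS method in Mueller Hinton broth, with gentamicin and norfloxacin as reference drugs.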

Staphylococcus aureus [2] = experiment: Antibacterial activity against methicillin-resistant Staphylococcus aureus ATCC 700699 by broth microdilution method; settings: Mu50
Klebsiella pneumoniae = experiment: Antibacterial activity against Klebsiella pneumoniae ATCC 27736 by broth microdilution method; method in brief: as §1
Escherichia coli = experiment: Antibacterial activity against Escherichia coli ATCC 9637 by broth microdilution method; settings: W; method in brief: as §1
Staphylococcus aureus [3] = experiment: Antibacterial activity against Staphylococcus aureus ATCC 25923 by broth microdilution method
Cryptococcus neoformans = experiment: Anti-fungal activity against Cryptococcus neoformans after 48 hrs by broth microdilution method
Sporothrix schenckii = experiment: Anti-fungal activity against Sporothrix schenckii after 48 hrs by broth microdilution method
Candida albicans = experiment: Anti-fungal activity against Candida albicans after 48 hrs by broth microdilution method
Plasmodium falciparum = experiment: Antimalarial activity against chloroquine-sensitive Plasmodium falciparum 3D7 after 72 hrs by SYBR Green-1 staining based fluorescence assay; settings: 3D7, 72 h
Aspergillus fumigatus = experiment: Anti-fungal activity against Aspergillus fumigatus after 48 hrs by broth microdilution method
Candida parapsilosis = experiment: Anti-fungal activity against Candida parapsilosis ATCC 22019 after 48 hrs by broth microdilution method; settings: Lodderomyces parapsilosis, ATCC 22019, 48 h
[4] = system: Trichophyton mentagrophytes; experiment: Anti-fungal activity against Trichophyton mentagrophytes after 48 hrs by broth microdilution method

Compound	MIC (Staphylococcus aureus [1]) [µg/mL]	MIC (Pseudomonas aeruginosa) [µg/mL]	MIC (Staphylococcus aureus [2]) [µg/mL]	MIC (Klebsiella pneumoniae) [µg/mL]	MIC (Escherichia coli) [µg/mL]	MIC (Staphylococcus aureus [3]) [µg/mL]	MIC (Cryptococcus neoformans) [µg/mL]	MIC (Sporothrix schenckii) [µg/mL]	IC50 (Staphylococcus aureus [1]) [µg/mL]	IC50 (Pseudomonas aeruginosa) [µg/mL]	IC50 (Staphylococcus aureus [2]) [µg/mL]	MIC (Candida albicans) [µg/mL]	IC50 (Plasmodium falciparum) [nM]	IC50 (Klebsiella pneumoniae) [µg/mL]	IC50 (Escherichia coli) [µg/mL]	IC50 (Staphylococcus aureus [3]) [µg/mL]	MIC (Aspergillus fumigatus) [µg/mL]	IC50 (Candida parapsilosis) [µg/mL]	MIC (Candida parapsilosis) [µg/mL]	MIC [4] [µg/mL]	other results
CCn1cc(C(=O)O)c(=O)c2cc(F)c(N3CCNCC3)cc21 [NORFLOXACIN]	0.78 (≈ 2.44 µM)	> 50	> 50	0.78 (≈ 2.44 µM)	0.39 (≈ 1.22 µM)	0.39 (≈ 1.22 µM)															
O=c1c2ccccc2sn1C1CCCCC1	7.1 (≈ 30.4 µM)	> 50	2.5 (≈ 10.7 µM)	> 50	> 50	9.8 (≈ 42 µM)	1.3 (≈ 5.57 µM)	0.6 (≈ 2.57 µM)	4.6 (≈ 19.7 µM)	> 50	1 (≈ 4.29 µM)	0.5 (≈ 2.14 µM)	> 2000	> 50	> 50	6.8 (≈ 29.1 µM)	3.7 (≈ 15.9 µM)	0.7 (≈ 3 µM)	0.9 (≈ 3.86 µM)	1 (≈ 4.29 µM)	IC50 (Cryptococcus neoformans): 1 µg/mL (≈ 4.29 µM); IC50 (Sporothrix schenckii): 0.4 µg/mL (≈ 1.71 µM); IC50 (Aspergillus fumigatus): 0.4 µg/mL (≈ 1.71 µM); IC50 [4]: 0.7 µg/mL (≈ 3 µM)
CC(C)Cn1sc2ccccc2c1=O	9.8 (≈ 47.3 µM)	> 50	5.2 (≈ 25.1 µM)	> 50	> 50	15.4 (≈ 74.3 µM)	0.4 (≈ 1.93 µM)	1.4 (≈ 6.75 µM)	6.3 (≈ 30.4 µM)	> 50	4.7 (≈ 22.7 µM)	0.6 (≈ 2.89 µM)	> 2000	> 50	> 50	10.6 (≈ 51.1 µM)	2.6 (≈ 12.5 µM)	1 (≈ 4.82 µM)	1.1 (≈ 5.31 µM)	> 50	IC50 (Aspergillus fumigatus): 1.3 µg/mL (≈ 6.27 µM); IC50 [4]: > 50 µg/mL
CC(Cn1sc2ccccc2c1=O)n1sc2ccccc2c1=O (centres undefined)	4.1 (≈ 12 µM)	> 50	2.6 (≈ 7.59 µM)	> 50	> 50	12.4 (≈ 36.2 µM)	1.67 (≈ 4.88 µM)	6.6 (≈ 19.3 µM)	2 (≈ 5.84 µM)	> 50	1.5 (≈ 4.38 µM)	3.1 (≈ 9.05 µM)	> 2000	> 50	> 50	6.1 (≈ 17.8 µM)	12.5 (≈ 36.5 µM)	> 50	> 50	4.3 (≈ 12.6 µM)	IC50 (Cryptococcus neoformans): 1.61 µg/mL (≈ 4.7 µM); IC50 (Sporothrix schenckii): 3.7 µg/mL (≈ 10.8 µM); IC50 (Candida albicans): 2.2 µg/mL (≈ 6.42 µM)
O=c1c2ccccc2sn1CCn1sc2ccccc2c1=O	0.4 (≈ 1.22 µM)	> 50	0.9 (≈ 2.74 µM)	> 50	> 50	16.7 (≈ 50.8 µM)	2.2 (≈ 6.7 µM)	3.5 (≈ 10.7 µM)	0.3 (≈ 0.913 µM)	> 50	0.4 (≈ 1.22 µM)	1.54 (≈ 4.69 µM)	> 2000	> 50	> 50	4.1 (≈ 12.5 µM)	12.5 (≈ 38.1 µM)	> 50	> 50	2.9 (≈ 8.83 µM)	IC50 (Cryptococcus neoformans): 1.4 µg/mL (≈ 4.26 µM); IC50 (Sporothrix schenckii): 2.3 µg/mL (≈ 7 µM); IC50 (Candida albicans): 1.51 µg/mL (≈ 4.6 µM)
O=c1c2ccccc2sn1C1CCCCC1n1sc2ccccc2c1=O (centres undefined)	3.7 (≈ 9.67 µM)	> 50	2.3 (≈ 6.01 µM)	> 50	> 50	3.4 (≈ 8.89 µM)	> 50	> 50	2.5 (≈ 6.54 µM)	> 50	1.4 (≈ 3.66 µM)	> 50	> 2000	> 50	> 50	3.2 (≈ 8.37 µM)	> 50	> 50	> 50	> 50	IC50 (Cryptococcus neoformans): > 50 µg/mL; IC50 (Sporothrix schenckii): > 50 µg/mL; IC50 (Candida albicans): > 50 µg/mL; IC50 (Aspergillus fumigatus): > 50 µg/mL; IC50 [4]: > 50 µg/mL
C[C@@H]1[C@H](O)[C@@H](C)/C=C/C=C/C=C/C=C/C=C/C=C/C=C/[C@H](O[C@@H]2O[C@H](C)[C@@H](O)[C@H](N)[C@@H]2O)C[C@@H]2O[C@](O)(C[C@@H](O)C[C@@H](O)[C@H](O)CC[C@@H](O)C[C@@H](O)CC(=O)O[C@H]1C)C[C@H](O)[C@H]2C(=O)O [AMPHOTERICIN B]							0.125 (≈ 0.135 µM)	0.25 (≈ 0.271 µM)				0.016 (≈ 0.0173 µM)					0.5 (≈ 0.541 µM)		0.016 (≈ 0.0173 µM)	0.25 (≈ 0.271 µM)	
COC(=O)[C@H](C)NC(=O)[C@H](C)n1sc2ccccc2c1=O	5.6 (≈ 18.2 µM)	> 50	7.5 (≈ 24.3 µM)	> 50	> 50	7.5 (≈ 24.3 µM)	> 50	> 50	3.5 (≈ 11.4 µM)	> 50	3.6 (≈ 11.7 µM)	> 50	> 2000	> 50	> 50	3.6 (≈ 11.7 µM)	> 50	> 50	> 50	> 50	IC50 (Cryptococcus neoformans): > 50 µg/mL; IC50 (Sporothrix schenckii): > 50 µg/mL; IC50 (Candida albicans): > 50 µg/mL; IC50 (Aspergillus fumigatus): > 50 µg/mL; IC50 [4]: > 50 µg/mL
